Laboratory results: article PMC10682633 (Heliyon, 2023)

Legend:
mushroom tyrosinase = experiment: Tyrosinase inhibitory assay; assay type: biochemical; details: for % inhibition at 50 μM: 50 μM compound, L-DOPA substrate; for IC50: read-out: IC50 (μM) ± RSD, L-DOPA substrate, means ± RSD
[1] = Antioxidant activity, DPPH assay; details: for % inhibition at 200 μM: 200 μM compound; for IC50: read-out: IC50(μM) ± RSD
tyrosinase [2] = experiment: Enzyme kinetic studies; assay type: biochemical; details: Lineweaver-Burk plot; L-DOPA 0-1.5 mM; inhibitor 5-80 μM
In short: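 Mushroom tyrosinase with L-DOPA as substrate, tested across several inhibitor concentrations. Reaction rates were plotted as 1/V against 1/[S] (Lineweaver–Burk double-reciprocal plot) to assign the inhibition type. Km was read from this plot.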

tyrosinase [3] = details: tyrosinase inhibition; cited from earlier work

| SMILES | % inhibition at 50 μM (mushroom tyrosinase) | IC50 (mushroom tyrosinase) | % inhibition at 200 μM [1] | further results |
| --- | --- | --- | --- | --- |
| O=c1cc(CO)oc(C(Nc2ccccn2)c2ccccc2F)c1O (stereo not drawn) [Compound 4b, 2-((2-Fluorophenyl)(pyridin-2-ylamino)methyl)-3-hydroxy-6-(hydroxymethyl)-4H-pyran-4-one] | 59.42 ± 5.71% | 28.2 ± 3.63 µM | 14.09 ± 4.10% |  |
| O=c1cc(CO)oc(C(Nc2ccccn2)c2cccc([N+](=O)[O-])c2)c1O (stereo not drawn) [Compound 4h, 3-Hydroxy-6-(hydroxymethyl)-2-((3-nitrophenyl)(pyridin-2-ylamino)methyl)-4H-pyran-4-one] | 74.85 ± 4.26% | 20.4 ± 2.15 µM |  | Mode of inhibition (tyrosinase [2]): uncompetitive; % inhibition at 200 μM ([1]; 200 µM): 37.27 ± 5.42% |
| Cc1ccc(C(Nc2ccccn2)c2oc(CO)cc(=O)c2O)cc1 (stereo not drawn) [Compound 4k, 3-Hydroxy-6-(hydroxymethyl)-2-((pyridin-2-ylamino)(p-tolyl)methyl)-4H-pyran-4-one] | 22.28 ± 4.52% | > 50 µM | 26.96 ± 2.54% |  |
| O=c1cc(CO)oc(C(Nc2ccccn2)c2ccccc2)c1O (stereo not drawn) [Compound 4a, 3-Hydroxy-6-(hydroxymethyl)-2-(phenyl(pyridin-2-ylamino)methyl)-4H-pyran-4-one] | 29.14 ± 2.86% |  | 20.86 ± 4.41% |  |
| O=c1c(O)c(-c2ccc(O)c(O)c2)oc2cc(O)cc(O)c12 [Quercetin, reference compound] |  |  |  | IC50 [1]: 18.6 ± 2.19 µM |
| O=c1cc(CO)oc(C(Nc2ccccn2)c2ccccc2Cl)c1O (stereo not drawn) [Compound 4d, 2-((2-Chlorophenyl)(pyridin-2-ylamino)methyl)-3-hydroxy-6-(hydroxymethyl)-4H-pyran-4-one] | 60.35 ± 1.43% | 22.4 ± 3.34 µM | 19.49 ± 3.98% |  |
| O=c1cc(CO)oc(C(Nc2ccccn2)c2cccc(Br)c2)c1O (stereo not drawn) [Compound 4g, 2-((3-Bromophenyl)(pyridin-2-ylamino)methyl)-3-hydroxy-6-(hydroxymethyl)-4H-pyran-4-one] | 33.71 ± 4.88% |  | 18.44 ± 1.54% |  |
| O=c1cc(CO)oc(C(Nc2ccccn2)c2cccc(F)c2)c1O (stereo not drawn) [Compound 4c, 2-((3-Fluorophenyl)(pyridin-2-ylamino)methyl)-3-hydroxy-6-(hydroxymethyl)-4H-pyran-4-one] | 28.47 ± 1.59% |  | 18.65 ± 3.05% |  |
| COc1ccc(C(Nc2ccccn2)c2oc(CO)cc(=O)c2O)cc1[N+](=O)[O-] (stereo not drawn) [Compound 4i, 3-Hydroxy-6-(hydroxymethyl)-2-((4-methoxy-3-nitrophenyl)(pyridin-2-ylamino)methyl)-4H-pyran-4-one] | 56.57 ± 3.84% | 30.9 ± 4.13 µM | 64.24 ± 3.39% | IC50 [1]: 121 ± 10.4 µM |
| COc1cccc(C(Nc2ccccn2)c2oc(CO)cc(=O)c2O)c1O (stereo not drawn) [Compound 4l, 3-Hydroxy-2-((2-hydroxy-3-methoxyphenyl)(pyridin-2-ylamino)methyl)-6-(hydroxymethyl)-4H-pyran-4-one] | 52.07 ± 5.27% | 37.1 ± 5.42 µM | 30.61 ± 5.76% |  |
| O=c1cc(CO)oc(C(Nc2ccccn2)c2ccccc2Br)c1O (stereo not drawn) [Compound 4f, 2-((2-Bromophenyl)(pyridin-2-ylamino)methyl)-3-hydroxy-6-(hydroxymethyl)-4H-pyran-4-one] | 60.85 ± 4.29% | 23.4 ± 4.19 µM | 13.03 ± 2.86% |  |
| O=c1cc(CO)oc(C(Nc2ccccn2)c2ccc(COc3ccccc3)cc2)c1O (stereo not drawn) [Compound 4m, 3-Hydroxy-6-(hydroxymethyl)-2-((4-(phenoxymethyl)phenyl)(pyridin-2-ylamino)methyl)-4H-pyran-4-one] | 35.42 ± 2.43% |  | 23.30 ± 5.17% |  |
| O=c1cc(/C=C/c2cc(=O)c(O)co2)occ1O [B, (E)-6,6'-(ethene-1,2-diyl)bis(3-hydroxy-4H-pyran-4-one)] |  |  |  | IC50 (tyrosinase [3]): 3.63 µM |
| Cc1cccc(C(Nc2ccccn2)c2oc(CO)cc(=O)c2O)c1 (stereo not drawn) [Compound 4j, 3-Hydroxy-6-(hydroxymethyl)-2-((pyridin-2-ylamino)(m-tolyl)methyl)-4H-pyran-4-one] |  | > 50 µM | 17.90 ± 6.77% | % inhibition at 50 μM (mushroom tyrosinase; 50 µM): 16.85 ± 3.14% |
| O=c1cc(CO)oc(C(Nc2ccccn2)c2cccc(Cl)c2)c1O (stereo not drawn) [Compound 4e, 2-((3-Chlorophenyl)(pyridin-2-ylamino)methyl)-3-hydroxy-6-(hydroxymethyl)-4H-pyran-4-one] | 50.57 ± 2.65% | 44.7 ± 3.59 µM | 17.21 ± 4.01% |  |
